Screening data as filed in PubChem.
Compounds with a hit are over-represented: about 1.8% of the library has one in this group of screens.
M4 antag – antagonists of human muscarinic M4 receptor (CHRM4); P08173; CHO-hM4 cells, ACh EC80, Fluo-8 calcium fluorescence; inhibition, % at 3 µM; actives 0.73% (n = 360,000);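 active = inhibition above its plate's cutoff, the mean inhibition of sample wells plus 3 SD, cut at about 27% in these data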;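 note: 0% = acetylcholine EC80 with DMSO and 100% = DMSO without agonist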
Target sequence (P08173 whole entry, looked up): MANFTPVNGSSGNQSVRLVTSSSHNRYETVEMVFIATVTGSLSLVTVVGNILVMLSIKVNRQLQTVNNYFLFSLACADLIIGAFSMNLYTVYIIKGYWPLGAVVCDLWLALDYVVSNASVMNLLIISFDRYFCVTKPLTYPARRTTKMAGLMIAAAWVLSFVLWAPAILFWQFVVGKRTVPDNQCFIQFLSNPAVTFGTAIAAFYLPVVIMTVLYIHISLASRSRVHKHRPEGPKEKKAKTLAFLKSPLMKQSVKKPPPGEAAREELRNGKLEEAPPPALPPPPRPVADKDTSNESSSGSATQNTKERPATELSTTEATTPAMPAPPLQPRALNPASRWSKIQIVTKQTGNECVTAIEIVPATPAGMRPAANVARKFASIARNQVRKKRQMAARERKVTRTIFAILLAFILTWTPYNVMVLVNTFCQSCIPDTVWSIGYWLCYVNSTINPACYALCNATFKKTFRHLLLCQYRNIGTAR
M5 PAM – CHRM5 positive allosteric modulation. P08912. CHO-K1 hM5, Fluo-8 calcium, ACh EC20 PAM; 0% = ACh EC20, 100% = ACh EC100. activation, % at 3 µM. actives 0.3% (n = 360,000);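 active = activation above the run cutoff, the mean activation of all test compounds plus 3 SD, cut at about 18% in these data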
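Measured by: Fluo-8 calcium fluorescence; material: human M5 receptor in CHO-K1 cells; schedule: Post-acetylcholine fluorescence recording 140 s; benchmarks: low control EC20 acetylcholine (0%), high control EC100 acetylcholine (100%); read-out: Max/basal fluorescence ratio as % of EC20–EC100 ACh window; compound: single dose, 3 µM nominal final test concentration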
M5 ag – agonists of human muscarinic M5 receptor (CHRM5). actives 0.19% (n = 360,000). CHO-K1 hM5 cells, Fluo-8 calcium fluorescence; 0% DMSO wells, 100% maximal acetylcholine response. activation, % at 3 µM;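 active = activation above the run's mean over test compounds plus 3 SD, cut at about 23% in these data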;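 note: signal is peak over basal fluorescence ratio across the kinetic read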
M5 antag – CHRM5 antagonism in calcium assay. P08912. CHO-hM5 cells, Fluo-8 calcium fluorescence, ACh EC80. inhibition, % at 3 µM. actives 0.59% (n = 360,000);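 active = inhibition above a per-plate cutoff, the mean of that plate's test compounds plus 3 SD, cut at about 27% in these data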;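 note: 0% = acetylcholine EC80 with DMSO and 100% = DMSO without agonist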
M4 PAM – potentiates acetylcholine response at human M4 receptor. P08173. CHO-K1 hM4/Gqi5, Fluo-8 calcium fluorescence, ACh EC20; 0% = ACh EC20, 100% = maximal ACh. activation, % at 3 µM. actives 0.4% (n = 360,000);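 active = activation above its plate's cutoff, the mean activation of sample wells plus 3 SD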
CHRM4 agonist – agonists of human muscarinic M4 receptor (CHRM4). P08173. CHO-K1 hM4/Gqi5, Fluo-8 calcium fluorescence; vehicle 0%, full acetylcholine response 100%. activation, % at 3 µM. actives 0.14% (n = 360,000);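 active = activation above the run mean over all test wells plus 3 SD, cut at about 32% in these data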;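 note: peak over basal fluorescence ratio per well then scaled between controls; 0% = DMSO wells and 100% = acetylcholine at EC100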
Starred values were filed as active, the others as inactive; + = active, no number; ! = not active in a repeat.

SMILES	M4 antag	M5 PAM	M5 ag	M5 antag	M4 PAM	CHRM4 agonist
O=C(Oc1cccc(C(=S)N2CCOCC2)c1)c1ccc([N+](=O)[O-])cc1	-3.7	-2.3	-0.3	12.8	0.6	2.6
CCN(CC)S(=O)(=O)c1ccc(Oc2ccccc2)c(N)c1	5.8	8.8	-0.9	7.9	1.8	3.8
COc1ccc(Cc2nc3ccc(C(=O)NC(C)c4cn(C)nc4C)cc3o2)cc1 (stereo unspecified)	-18.0	4.6	0.5	-9.7	3.5	1.1
O=C(c1ccc(OC2CCN(CCCc3ccccc3)CC2)cc1)N1CCCC1	30.5*	-15.3	-8.2	16.3	-14.8	1.9
COc1cc(CCCN2C(N)=NC[C@H]2Cc2ccc(O)cc2)cc(OC)c1OC	-9.2	18.1*	-1.9	-6.7	14.3	0.3
CC[N+](CC)(CC#Cc1ccccc1)CC#Cc1ccccc1	22.7	-31.4	-21.9	30.7*	-47.7	0.3
CC(=O)OCCCCCCCCCCC[N+]1(C)CCCCC1	55.9*	-19.7	-15.5	11.2	-24.1	0.6
COC(=O)c1ccccc1S(=O)(=O)N1CCC(C(=O)NCC2CCCO2)CC1 (stereo unspecified)	2.9	8.5	1.8	3.2	-1.9	0.7
CCCCCCCCCCCCCCCC[n+]1cccc(C(=O)N(CC)CC)c1	41.3*	-33.1	-8.4	43.4*!	-10.9	0.8
O=C(CNC(=O)c1nc[nH]c1C(=O)N1CCc2ccccc2C1)OCc1ccccc1	28.8*	-29.9	-5.8	27.0*	-7.4	20.2
O=C(COC(=O)CCC(=O)c1cccs1)Nc1cccc(S(=O)(=O)N2CCOCC2)c1	-5.6	-1.9	-1.7	-5.2	-1.0	4.0
COc1cc(SC)ccc1C(=O)NCCc1c[nH]c2ccccc12	3.8	-3.8	-1.7	6.0	-7.7	6.6
COc1cc(NC(=O)CN2C(=O)C(c3ccccc3)=NC23CCCCCC3)cc(OC)c1	-2.9	3.7	-0.5	-0.6	21.2*	2.4
COc1ccc(CN2CCC(Cc3ccccc3)CC2)cc1OC	0.2	0.3	-6.2	3.6	-7.2	0.8
COc1ccccc1N1CCN(Cc2cn[nH]c2-c2ccc(F)cc2)CC1	8.8	-7.6	40.0*	6.7	17.4	24.0
COc1ccccc1NC(=O)c1ccc2c(c1)N(CC#N)C(=O)C(C)(C)O2	-20.6	-5.9	-2.1	-6.1	0.2	8.5
CC(C)CC(NC=C1C(=O)OC(C)(C)OC1=O)C(=O)O (stereo unspecified)	-1.0	-0.5	-5.0	-3.2	20.8*	0.2
COc1ccc(C(CNC(=O)c2cc3ccccc3cc2O)N2CCOCC2)cc1 (stereo unspecified)	-13.9	-0.9	-4.2	2.1	-8.1	7.7
COC(=O)[C@@]12C[C@@H](CC(=O)NCc3cccc(C(F)(F)F)c3)C(=O)N(CCc3ccc(OC)c(OC)c3)C1=CCC(C)(C)C2	27.2*	-12.6	3.6	19.3	-15.3	32.5*
COc1ccc(C2(C)NC(=O)N(CC(=O)Nc3ccc(Br)cc3F)C2=O)cc1OC (stereo unspecified)	17.7	-2.4	0.2	7.1	-0.9	5.8
O=C(Cc1cccc2ccccc12)NC(=S)Nc1cccc(C(=O)O)c1	-7.1	6.8	-1.8	-4.5	-3.7	-0.2
O=C(NN1C(=O)/C(=C/c2ccc(O)c(O)c2)SC1=S)c1ccccc1	16.5	-4.7	40.4*	13.6	-11.4	16.9
CN1CCN2c3ccccc3Cc3ccccc3C2C1 (stereo unspecified)	17.2	-19.0	-1.6	45.4*	-16.1	0.2
S=C(NCc1cccnc1)Nc1cc(Cl)cc(Cl)c1	-2.3	-22.4	1.7	30.4*	-15.0	16.5
c1ccc2c(Nc3ccc4c(c3)OCCO4)c3c(nc2c1)CCCC3	-4.4	-20.1	-9.1	43.7*	-9.9	2.5
SMILES	M4 antag	M5 PAM	M5 ag	M5 antag	M4 PAM	CHRM4 agonist
CC(C)C(C)NC(=O)CN1C(=O)NC2(CCc3ccccc32)C1=O (stereo unspecified)	-23.8	4.6	-0.2	-4.0	14.5*	-0.4
O=C(NCc1ccccn1)/C(=C/c1ccco1)NC(=O)c1ccccc1	-13.5	-0.1	-0.2	-3.6	21.2*	5.0
Cc1occc1-c1nnc(SCC(=O)NC2CCCCC2C)o1 (stereo unspecified)	-11.5	-5.6	-1.8	5.1	5.9	0.9
O=C(OCCN1C(=O)c2ccccc2C1=O)c1ccccc1	7.4	-1.8	-1.7	2.7	-1.1	2.2
CC1=NOC(=O)/C1=C\c1ccc(-c2cc(Cl)ccc2Cl)o1	6.8	5.3	-1.6	12.1	3.4	1.1
CN(C)CCC(=O)N1c2ccccc2Sc2ccc(Cl)cc21	95.8*	-19.8	-10.1	99.5*	-24.4	0.3
Cc1ccc(C2N(c3ccccc3)C(=S)N3CCCN23)cc1 (stereo unspecified)	48.0*	-29.2	-12.7	10.4	-14.4	-0.3
CCC(C)(C)n1nnnc1C(c1ccc(Cl)cc1)N1CCN(C)CC1 (stereo unspecified)	1.4	-2.0	-5.2	-12.7	20.5*	1.0
CCC(C)(C)NC(=O)C(c1ccc(OC)cc1)N(C(=O)CCC(=O)Nc1cc(C)on1)c1ccc2c(c1)OCCO2 (stereo unspecified)	-5.6	3.0	-5.2	4.9	1.3	0.6
CC(=O)N1CCN(C(=O)CCc2nc3ccccc3c(=O)[nH]2)CC1	-8.0	5.5	-3.5	-17.6	10.9	-0.2
Cc1cccc(-c2nnc3n2N=C(c2ccccc2)CS3)c1	-0.4	-7.2	-4.6	8.2	4.6	2.8
CC(O)CC(C)O (stereo unspecified)	-14.9	-5.0	0.1	-1.4	5.6	2.5
CCOC(=O)[C@H]1[C@H]2COc3ccc(C)cc3[C@@H]2N2C(=O)c3cc(OC)c(OC)cc3NC(=O)[C@@]12C	-25.9	-6.2	3.1	-1.7	19.4	2.3
CC(=O)Nc1nc(C)c(CCC2OCCO2)c(=O)[nH]1	-1.8	0.0	-1.9	13.9	3.2	-0.9
COC(=O)c1ccc(C(=O)NC2CCSc3ccccc32)cc1 (stereo unspecified)	5.8	2.4	-4.4	-6.1	-2.3	1.0
CCCCc1ccc(/C(C)=N/NC(=O)C2CCCC2)cc1	-11.0	-9.8	-2.9	10.9	7.5	0.4
CC(C)C[C@H](NC(=O)OC(C)(C)C)C(=O)N1CCC(C(=O)N[C@@H](Cc2c[nH]c3ccccc23)C(=O)O)CC1	-0.6	4.3	-3.4	3.0	3.9	2.4
Cc1ccc(S(=O)(=O)N2CCC(N3CCN(C)CC3)CC2)cc1Cl	27.6*	-13.0	-8.1	24.6	-19.7	-1.4
Cc1cc(Cl)ccc1C(O)c1ncc(-c2ccc3ccccc3c2)[nH]1 (stereo unspecified)	3.9	-0.1	-0.8	4.5	2.4	2.4
